Results collected from several papers.
Compare with care: the assays were run in different laboratories.
Read-out: metabolic stability

| Compound | system | setting | endpoint | value |
| --- | --- | --- | --- | --- |
| c1ccc(-c2nc(Nc3ccn4nccc4c3)c3ccccc3n2)nc1 | mouse, liver microsomes | – | microsomal CLint | 325 µL/min/mg |
| Cc1cc(Cl)c(Cl)cc1NC(=O)c1cc([N+](=O)[O-])c(N2CCNCC2)cc1Cl | CD-1 mouse, liver microsomes | 1 µM, 1 h, pH 7.4 | scaled CLint | 25 mL/min/kg |
| CO[C@@H](C[C@H]1C(C)=CC[C@@H]2[C@]3(C)C[C@H](O[C@@H]4O[C@@H](C)[C@H](OC(=O)c5cccc(O)c5)[C@@H](O[C@@H]5O[C@H](CO)[C@@H](O)[C@H](O)[C@H]5NC(C)=O)[C@H]4O)[C@@H](O)C(C)(C)[C@H]3CC[C@]21C)[C@H](N)C(=O)O | mouse, hepatocytes | 1 µM | hepatocyte CLint | 4.69 µL/min/10⁶ cells |
| CN[C@@H]1CCCN(c2ccc(Nc3cc(NC4CC4)n4ncc(C#N)c4n3)cc2NC(C)=O)C1 | male CD-1 mouse, hepatocytes | 1 µM, serum-free | scaled CLint | 162 mL/min/kg |
| Cc1ccc(F)c2cc(C(=O)N[C@@H]3CCC[C@H](N4CCOCC4)C3)[nH]c12 | mouse, hepatocytes | 0.5 µM, 1 h | scaled CLint | 2170 mL/min/kg |
| O=C(Nc1cncc(-c2nc3ccccc3s2)c1)c1cc([N+](=O)[O-])c(N2CCNCC2)cc1Cl | CD-1 mouse, liver microsomes | 1 µM, 1 h, pH 7.4 | scaled CLint | 10 mL/min/kg |
| c1ccc(-c2nc(NCc3nccs3)c3ccccc3n2)nc1 | mouse, liver microsomes | – | microsomal CLint | 224 µL/min/mg |
| CC(=O)N(C)C1CCN(c2cc(F)cc(NC(=O)c3cc4c(F)ccc(C)c4[nH]3)c2)C1 (centres unmarked) | mouse, hepatocytes | 0.5 µM, 1 h | scaled CLint | 239 mL/min/kg |
| O=C(Nc1ccc(Cl)c(Cl)c1)c1ccc(N2CCNCC2)c([N+](=O)[O-])c1 | CD-1 mouse, liver microsomes | 1 µM, 1 h, pH 7.4 | scaled CLint | 12 mL/min/kg |
| CC(=O)Nc1cc(Nc2cc(NC3CC3)n3ncc(C#N)c3n2)ccc1N1CCC[C@H](O)C1 | male CD-1 mouse, hepatocytes | 1 µM, serum-free | scaled CLint | 511 mL/min/kg |
| N#Cc1ccccc1-c1nc(N2CCC(c3ccccn3)C2)c2ccccc2n1 (centres unmarked) | mouse, liver microsomes | – | microsomal CLint | 717 µL/min/mg |
